Only some compounds are listed: those with a hit (about 4% of all), similar ones and a draw of the others.
CHOP inhibitor – inhibitors of CHOP promoter induction, primary screen, cell-based, unfolded protein response, luciferase reporter; CHO-K1 CHOP-promoter luciferase, tunicamycin-induced, 15-18 h; inhibition, % at 10 µM; actives 3.8% (n = 220,000);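 active means compounds that reduced the stress-induced luciferase reporter signal by more than about 70% of percent inhibition, limit read from the data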;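 further: 0% = tunicamycin plus vehicle and 100% = wells without tunicamycin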
Hsp70 activator – Hsp70 transcriptional activators, primary screen, cell-based, HeLa, Hsp70 promoter luciferase, luminescence, 10 µM | activation, % at 10 µM | actives 0.04% (n = 200,000) | HeLa Hsp70 promoter luciferase reporter; scaled: vehicle 0, proteasome-inhibitor control 100%;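 active means activation above the mean across all tested compounds plus 3 SD, cutoff set per campaign, cut at about 5.5% in these data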;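 further: 100% = MG132 at 30 µM as the positive control and 0% = DMSO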
S1P3 antag – S1P3 receptor antagonists, primary screen, cell-based. CHO S1P3 NFAT-BLA reporter, FRET fluorescence, antagonist mode. actives 0.27% (n = 170,000). Sphingosine 1-phosphate receptor 3 (Homo sapiens), Q99500. inhibition, % at 4.98 µM. AID 485, 2006;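 active means inhibition above the plate cutoff, the mean inhibition of test wells on that plate plus 3 SD, cut at about 28% in these data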;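 further: cells challenged with S1P at its EC80 of 0.8 µM; blue over green emission ratio from cleaved BLA substrate after 4 h stimulation; 0% = S1P-stimulated wells and 100% = unstimulated DMSO-only wells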
Mdm2 ligase inh – MDM2-luciferase reporter signal enhancers, primary screen, MDM2 E3 ligase inhibitor project, cell-based, luminescence, 1536-well; E3 ubiquitin-protein ligase Mdm2 (Homo sapiens), Q00987; cell-based MDM2 ubiquitination luciferase reporter, 2 h; 0 = plate control, 100 = twice control, blank-subtracted; signal enhancement, % at 5 µM; actives 0.11% (n = 210,000);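 active means signal enhancement of 30% or more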;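 further: luminescence tracks abundance of the self-degrading MDM2-luciferase fusion protein; higher signal means inhibition of MDM2 E3 ligase activity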
Target sequence (Q00987 whole entry, looked up, the tested form may be a part): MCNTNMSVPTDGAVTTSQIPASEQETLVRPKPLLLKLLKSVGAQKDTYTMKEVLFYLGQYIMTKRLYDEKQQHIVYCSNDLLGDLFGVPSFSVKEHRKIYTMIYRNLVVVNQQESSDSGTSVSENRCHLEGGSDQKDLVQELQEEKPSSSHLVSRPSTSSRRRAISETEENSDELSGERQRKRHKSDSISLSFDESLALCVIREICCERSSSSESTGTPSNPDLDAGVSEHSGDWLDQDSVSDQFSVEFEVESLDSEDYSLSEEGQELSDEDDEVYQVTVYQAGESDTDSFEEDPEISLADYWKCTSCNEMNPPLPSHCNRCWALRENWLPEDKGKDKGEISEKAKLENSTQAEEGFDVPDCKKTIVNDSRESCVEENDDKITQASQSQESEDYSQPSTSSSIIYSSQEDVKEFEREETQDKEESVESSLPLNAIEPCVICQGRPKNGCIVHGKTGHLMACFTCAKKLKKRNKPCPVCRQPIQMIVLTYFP
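Timing – 2 h compound exposure at 37 °C · Assay system – mammalian cells stably expressing self-ubiquitinating, self-degrading MDM2 E3–luciferase fusion · Amount – 2000 cells seeded into each well · Measure – % luminescence enhancement versus blank-corrected plate control mean · Measured by – SteadyLite luminescence, 15 min reagent step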
Hsp70 act DR – Hsp70 transcriptional activators, dose response, cell-based, HeLa, Hsp70 promoter luciferase, luminescence, triplicate; calls only at 99 µM; actives 10% (n = 70); HeLa hsp70.1pr-luc reporter; shares compounds with Hsp70 activator; AID 1252, 2008;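 active means over 50% activation at some tested dose; inactive means under 50% activation at every tested dose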
CHOP inh conf – retest of CHOP induction inhibitors, confirmation, cell-based | CHO-CHOP promoter luciferase reporter, tunicamycin-induced, luminescence | AID 504437, 2011 | inhibition, % at 10 µM | actives 45% (n = 2,100) | shares compounds with CHOP inhibitor;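 active means mean of three repeat readings of reporter signal inhibition above a set limit, cut at about 70% in these data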;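 further: 0% = tunicamycin plus vehicle and 100% = wells lacking tunicamycin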
An asterisk follows results filed as active; i = inactive; nt = no result shown; + = active, no number.

SMILES | CHOP inhibitor | Hsp70 activator | S1P3 antag | Mdm2 ligase inh | Hsp70 act DR | CHOP inh conf
Cc1ccc(/C(C#N)=C\c2ccc(N3CCOCC3)o2)cc1 | -54 | 1 | nt | 11 | nt | nt
O=c1c(Cl)c(Cl)cnn1Cc1nnc(-c2ccc(Cl)cc2)o1 | 107* | 3 | 0 | 0 | nt | 38
Cc1ccc(C(=O)Nc2cccc([N+](=O)[O-])c2)cc1S(=O)(=O)Nc1ccc(C(=O)O)cc1 | 12 | 0 | -16 | 15 | nt | nt
O=C(N/N=C/c1ccncc1)c1cc2c(ccc3ccccc32)o1 | 109* | 0 | nt | -10 | nt | -56
Cc1ccc(NS(=O)(=O)c2cc(C(=O)NCCSc3ccc(C)cc3)ccc2C)cc1 | 45 | 0 | nt | -13 | nt | nt
CCOc1ccc(NC(=O)c2ccc(NC(=S)NC3CC3)cc2)cc1 | 18 | 9.4* | -5 | -21 | i | nt
CCOC(=O)/C(=C\c1ccccc1)NC(=O)c1ccccc1 | -20 | nt | -8 | -7 | nt | nt
Nc1nc(/C=C/c2cccnc2)nc(-c2ccccc2O)n1 | 0 | 0 | 5 | -18 | nt | nt
C=CCSc1nccc(-c2nn(-c3ccc(C)cc3)ccc2=O)n1 | 37 | 17* | nt | -8 | i | nt
COc1ccc(-c2cc(C(=O)Nc3cc(OC)cc(C(=O)Nc4cccc(C(F)(F)F)c4)c3)[nH]n2)cc1 | 23 | nt | nt | 22 | nt | nt
CC(C)C[C@H](NC(=O)c1[nH]cnc1C(=O)N[C@@H](C)c1ccccc1)C(=O)OCc1ccccc1 | -4 | nt | nt | -9 | nt | nt
Cc1ccc(OCc2nc(-c3ccc(Cl)cc3)n[nH]2)cc1 | 100* | 0 | nt | -11 | nt | 34
Cc1ccc(C(C)C)c(OCc2ccc(C(=O)N/N=C/c3ccc(O)cc3O)cc2)c1 | 52 | -1 | -9 | -4 | nt | nt
Cc1ccc(S(=O)(=O)c2nc(-c3ccc(F)cc3)oc2SCC(=O)NCC2CCCO2)cc1 (configuration not stated) | 36 | 0 | nt | -1 | nt | nt
O=Cc1s/c(=N\S(=O)(=O)c2ccccc2)n(CCCCl)c1Cl | 107* | 11* | -2 | 29 | i | 112*
C(=Nc1ccc(N2CCOCC2)cc1)c1c[nH]c2ccccc12 | -4 | nt | -9 | -6 | nt | nt
COc1ccc(C(CNC(=O)c2cc3ccccc3o2)N2CCCCC2)cc1 (configuration not stated) | 20 | 9.3* | -2 | -8 | i | nt
CCCCS(=O)(=O)/C=C\C=C/S(=O)(=O)CCCC | nt | 56* | nt | 31* | i | 127*
Cc1nn(C)c(C)c1NC(=O)c1ccc(S(=O)(=O)N(C)C)cc1 | 3 | 6.6* | 22 | -12 | i | nt
Brc1ccc(-c2nnc(Cc3ccccc3)o2)cc1 | 3 | nt | 12 | -8 | nt | nt
O=C(Cn1ncc(Cl)c(Cl)c1=O)N1CCOCC1 | -35 | 1 | -5 | -15 | nt | nt
COc1ccc(C2CC(c3c(-c4ccccc4)c4cc(Cl)ccc4[nH]c3=O)=NN2S(C)(=O)=O)cc1OC (configuration not stated) | 108* | 0 | nt | 6 | nt | 125*
CCC(=O)N1CCN(c2ccc(NC(=O)c3ccc([N+](=O)[O-])o3)cc2Cl)CC1 | 25 | 43* | -3 | 8 | i | nt
Cc1cc(C)nc(SCc2nnc(SCC(=O)Nc3cc(C(F)(F)F)ccc3Cl)o2)n1 | 27 | 5.7* | 3 | -20 | i | nt
COc1ccc(/C=C/C(=O)c2cc(F)ccc2OC(=O)c2ccccc2OC)cc1OC | -64 | 9.9* | 26 | -36 | i | nt
CN1CCN(c2ccc(-c3ccc4ccccc4n3)cc2)CC1 | 102* | -1 | 2 | -88 | nt | 120*
CCOC(=O)C1CCN(c2ccc([N+](=O)[O-])cc2)CC1 | 10 | 5.7* | -16 | -13 | i | nt

Assay outcomes from PubChem BioAssay.
